Legend:
[1] = target: Sodium-dependent dopamine transporter (Rattus norvegicus, UniProt P23977); experiment: Displacement of [3H]WIN-35428(0.5 nM) from Dopamine transporter
In short: (§1)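 IC50 is taken as inhibition of specific binding. Values are mean ± standard error of three or four experiments, with triplicate determinations at each concentration.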

[2] = target: Norepinephrine transporter (Rattus norvegicus, UniProt Q9WTR4); experiment: Inhibition of [3H]nisoxetine (0.5 nM) binding to Noradrenaline transporter; in short: as §1
[3] = target: Sodium-dependent serotonin transporter (Rattus norvegicus, UniProt P31652); experiment: Inhibition of [3H]paroxetine (0.2 nM) binding to 5-HT transporter; in short: as §1
Chain of Sodium-dependent serotonin transporter (P31652 whole entry): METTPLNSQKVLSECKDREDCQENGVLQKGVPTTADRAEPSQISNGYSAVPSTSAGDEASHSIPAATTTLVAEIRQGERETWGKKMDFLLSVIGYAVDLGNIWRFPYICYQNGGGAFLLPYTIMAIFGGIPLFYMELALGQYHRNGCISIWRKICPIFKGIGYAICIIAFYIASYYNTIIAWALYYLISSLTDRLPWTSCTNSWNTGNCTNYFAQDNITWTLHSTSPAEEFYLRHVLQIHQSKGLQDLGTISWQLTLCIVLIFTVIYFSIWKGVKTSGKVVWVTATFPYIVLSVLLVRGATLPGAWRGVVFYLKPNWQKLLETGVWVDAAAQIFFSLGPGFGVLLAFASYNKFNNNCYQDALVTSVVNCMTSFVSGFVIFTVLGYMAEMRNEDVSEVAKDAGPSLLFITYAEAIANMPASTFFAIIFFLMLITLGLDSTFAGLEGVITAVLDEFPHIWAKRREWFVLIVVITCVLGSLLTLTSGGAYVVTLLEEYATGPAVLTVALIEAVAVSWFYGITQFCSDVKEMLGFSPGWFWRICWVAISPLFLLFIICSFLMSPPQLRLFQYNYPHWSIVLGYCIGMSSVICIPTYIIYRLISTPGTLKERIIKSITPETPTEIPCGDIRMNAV

Chain of Sodium-dependent dopamine transporter (P23977 whole entry): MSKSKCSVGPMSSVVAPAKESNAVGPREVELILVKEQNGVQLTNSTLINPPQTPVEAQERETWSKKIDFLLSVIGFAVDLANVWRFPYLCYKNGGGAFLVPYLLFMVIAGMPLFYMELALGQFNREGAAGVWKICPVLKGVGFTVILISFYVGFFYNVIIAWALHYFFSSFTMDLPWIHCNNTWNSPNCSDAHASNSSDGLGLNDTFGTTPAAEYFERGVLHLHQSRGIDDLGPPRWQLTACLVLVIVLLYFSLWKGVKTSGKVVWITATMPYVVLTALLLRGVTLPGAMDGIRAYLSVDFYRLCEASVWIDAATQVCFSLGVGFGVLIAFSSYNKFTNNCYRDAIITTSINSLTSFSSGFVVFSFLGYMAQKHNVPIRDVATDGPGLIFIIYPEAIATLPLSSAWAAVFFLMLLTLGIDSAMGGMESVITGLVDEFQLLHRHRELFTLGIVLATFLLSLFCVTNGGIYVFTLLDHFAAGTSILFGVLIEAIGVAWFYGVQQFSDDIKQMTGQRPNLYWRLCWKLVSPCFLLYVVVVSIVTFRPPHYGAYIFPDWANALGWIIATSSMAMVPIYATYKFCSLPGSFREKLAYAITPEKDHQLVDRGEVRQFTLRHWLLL
Chain of Norepinephrine transporter (Q9WTR4 whole entry): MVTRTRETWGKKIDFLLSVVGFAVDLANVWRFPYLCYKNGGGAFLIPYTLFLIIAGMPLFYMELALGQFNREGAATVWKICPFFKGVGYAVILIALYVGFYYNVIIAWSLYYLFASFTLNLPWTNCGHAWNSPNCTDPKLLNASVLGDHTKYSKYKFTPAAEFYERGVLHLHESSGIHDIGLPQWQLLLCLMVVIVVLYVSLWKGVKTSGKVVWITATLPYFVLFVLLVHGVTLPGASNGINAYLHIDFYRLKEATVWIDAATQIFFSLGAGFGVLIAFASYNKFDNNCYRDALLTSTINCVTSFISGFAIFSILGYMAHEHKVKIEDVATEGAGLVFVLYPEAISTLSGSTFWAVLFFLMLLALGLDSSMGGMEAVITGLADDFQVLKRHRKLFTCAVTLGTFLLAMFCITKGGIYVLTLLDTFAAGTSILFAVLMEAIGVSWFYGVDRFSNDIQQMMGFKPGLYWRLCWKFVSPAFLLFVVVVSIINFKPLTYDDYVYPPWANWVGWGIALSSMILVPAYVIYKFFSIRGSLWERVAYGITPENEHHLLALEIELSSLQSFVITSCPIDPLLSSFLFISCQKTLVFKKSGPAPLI

SMILES | IC50 [1] [nM] | IC50 [2] [nM] | IC50 [3] [nM]
CN1C2CC[C@@H]1C[C@@H](c1ccc(F)cc1)[C@@H]2COc1ccc2c(c1)OCO2 | 3.01 | 123 | 422
Fc1ccc([C@H]2CC3CCC(N3)[C@H]2COc2ccc3c(c2)OCO3)cc1 (stereo in doubt; 4f) | 403 | 1990 | 19
CN1C2CC[C@@H]1[C@H](COc1ccc3c(c1)OCO3)[C@H](c1ccc(F)cc1)C2 | 1500 | 2920 | 447
CN1C2CC[C@@H]1[C@@H](COc1ccc3c(c1)OCO3)[C@H](c1ccc(F)cc1)C2 | 1050 | 27600 | 88.1
Fc1ccc([C@@H]2CC3CCC(N3)[C@@H]2COc2ccc3c(c2)OCO3)cc1 (stereo partly specified) | 27.6 | 1690 | 55.8
Fc1ccc([C@@H]2CC3CCC(N3)[C@H]2COc2ccc3c(c2)OCO3)cc1 (stereo in doubt; 4d) | 1210 | 17300 | 424
Fc1ccc([C@H]2CC3CCC(N3)[C@@H]2COc2ccc3c(c2)OCO3)cc1 (stereo partly specified) | 142 | 2500 | 90
CN1C2CC[C@@H]1C[C@H](c1ccc(F)cc1)[C@@H]2COc1ccc2c(c1)OCO2 | 308 | 5300 | 294
CN1C2CC[C@@H]1C[C@H](c1ccc(F)cc1)[C@H]2COc1ccc2c(c1)OCO2 | 172 | 26600 | 52.9
Fc1ccc([C@H]2CC3CCC(N3)[C@H]2COc2ccc3c(c2)OCO3)cc1 (stereo in doubt; 4a) | 835 | 37400 | 480
CN1C2CC[C@@H]1[C@@H](COc1ccc3c(c1)OCO3)[C@@H](c1ccc(F)cc1)C2 | 298 | 12400 | 178
Fc1ccc([C@@H]2CC3CCC(N3)[C@H]2COc2ccc3c(c2)OCO3)cc1 (stereo in doubt; 4c) | 3.86 | 14.4 | 5.62

Reference: ChEMBL document CHEMBL1131114 (J Med Chem, 1998)
